According to ChEMBL document CHEMBL3352338, “Development and biological evaluation of potent and selective c-KIT(D816V) inhibitors” (J Med Chem, 2014):

Assays:
[1] = molecular target: Mast/stem cell growth factor receptor Kit (Homo sapiens, UniProt P10721, D816V); experiment: Inhibition of c-KIT D816V mutant (unknown origin)
[2] = molecular target: ALK tyrosine kinase receptor (Homo sapiens) (UniProt Q9UM73); experiment: Inhibition of ALK (unknown origin) at 1 uM by KINOMEscanning assay relative to control; values are per cent of control
Chain of ALK tyrosine kinase receptor (Homo sapiens) (Q9UM73 19-1620 limits assumed): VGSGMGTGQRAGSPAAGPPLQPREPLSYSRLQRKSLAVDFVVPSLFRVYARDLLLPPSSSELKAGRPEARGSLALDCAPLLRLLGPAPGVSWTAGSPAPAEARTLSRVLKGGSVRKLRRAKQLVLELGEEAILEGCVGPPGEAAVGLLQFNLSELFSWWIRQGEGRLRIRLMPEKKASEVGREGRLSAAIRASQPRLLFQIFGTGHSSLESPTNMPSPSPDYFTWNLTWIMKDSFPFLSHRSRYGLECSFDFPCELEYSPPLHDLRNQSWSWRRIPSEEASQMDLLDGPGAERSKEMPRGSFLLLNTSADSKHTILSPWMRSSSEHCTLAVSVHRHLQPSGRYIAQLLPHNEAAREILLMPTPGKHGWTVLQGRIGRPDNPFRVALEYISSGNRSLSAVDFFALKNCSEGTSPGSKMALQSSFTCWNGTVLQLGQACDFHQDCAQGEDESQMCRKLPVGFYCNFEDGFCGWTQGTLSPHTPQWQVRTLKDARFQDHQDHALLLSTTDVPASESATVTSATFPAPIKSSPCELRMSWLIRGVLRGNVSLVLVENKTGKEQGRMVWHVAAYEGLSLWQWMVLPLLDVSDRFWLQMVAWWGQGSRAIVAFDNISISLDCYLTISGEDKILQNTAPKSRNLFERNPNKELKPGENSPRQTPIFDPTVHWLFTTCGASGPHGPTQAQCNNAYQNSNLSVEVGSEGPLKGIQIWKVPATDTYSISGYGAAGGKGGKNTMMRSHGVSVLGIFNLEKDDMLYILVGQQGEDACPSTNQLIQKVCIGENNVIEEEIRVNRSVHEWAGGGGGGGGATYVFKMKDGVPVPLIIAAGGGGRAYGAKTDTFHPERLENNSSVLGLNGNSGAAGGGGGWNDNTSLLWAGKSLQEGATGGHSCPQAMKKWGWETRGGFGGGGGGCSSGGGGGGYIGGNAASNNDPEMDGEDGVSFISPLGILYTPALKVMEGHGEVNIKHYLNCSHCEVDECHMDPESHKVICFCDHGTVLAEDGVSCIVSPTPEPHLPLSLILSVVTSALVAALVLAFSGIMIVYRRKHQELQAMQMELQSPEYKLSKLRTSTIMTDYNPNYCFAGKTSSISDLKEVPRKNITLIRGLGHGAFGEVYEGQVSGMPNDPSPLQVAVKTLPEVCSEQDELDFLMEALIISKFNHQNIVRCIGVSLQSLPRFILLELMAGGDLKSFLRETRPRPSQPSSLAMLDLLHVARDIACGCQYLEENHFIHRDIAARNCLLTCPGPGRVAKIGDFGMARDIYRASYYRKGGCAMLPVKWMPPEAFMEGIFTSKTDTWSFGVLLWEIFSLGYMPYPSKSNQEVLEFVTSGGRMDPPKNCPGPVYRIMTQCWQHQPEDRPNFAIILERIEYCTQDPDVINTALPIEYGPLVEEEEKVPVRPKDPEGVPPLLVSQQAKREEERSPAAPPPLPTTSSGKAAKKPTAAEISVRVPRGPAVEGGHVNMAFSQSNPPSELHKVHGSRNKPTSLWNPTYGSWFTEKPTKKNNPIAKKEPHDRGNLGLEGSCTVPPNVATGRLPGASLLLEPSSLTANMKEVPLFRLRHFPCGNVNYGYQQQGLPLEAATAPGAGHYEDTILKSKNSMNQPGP

[3] = molecular target: RAC-beta serine/threonine-protein kinase (Homo sapiens) (UniProt P31751); experiment: Inhibition of AKT2 (unknown origin) at 1 uM by KINOMEscanning assay relative to control; values are per cent of control
Chain of RAC-beta serine/threonine-protein kinase (Homo sapiens) (P31751 whole entry): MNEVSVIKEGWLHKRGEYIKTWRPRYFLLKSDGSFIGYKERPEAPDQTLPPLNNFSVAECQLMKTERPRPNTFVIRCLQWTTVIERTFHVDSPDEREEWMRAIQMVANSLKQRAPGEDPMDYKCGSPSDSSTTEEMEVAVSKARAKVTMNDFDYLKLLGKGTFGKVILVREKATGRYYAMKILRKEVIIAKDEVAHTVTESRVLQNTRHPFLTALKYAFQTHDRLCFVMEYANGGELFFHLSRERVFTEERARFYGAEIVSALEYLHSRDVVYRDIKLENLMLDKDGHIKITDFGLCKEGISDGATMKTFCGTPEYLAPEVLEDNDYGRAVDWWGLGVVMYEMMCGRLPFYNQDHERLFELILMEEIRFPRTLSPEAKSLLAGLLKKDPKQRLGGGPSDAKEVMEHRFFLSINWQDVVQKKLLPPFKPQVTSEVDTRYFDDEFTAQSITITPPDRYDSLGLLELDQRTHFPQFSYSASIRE

[4] = molecular target: Cyclin-dependent kinase 9 (Homo sapiens) (UniProt P50750); experiment: Inhibition of CDK9 (unknown origin) at 1 uM by KINOMEscanning assay relative to control; values are per cent of control
Chain of Cyclin-dependent kinase 9 (Homo sapiens) (P50750 whole entry): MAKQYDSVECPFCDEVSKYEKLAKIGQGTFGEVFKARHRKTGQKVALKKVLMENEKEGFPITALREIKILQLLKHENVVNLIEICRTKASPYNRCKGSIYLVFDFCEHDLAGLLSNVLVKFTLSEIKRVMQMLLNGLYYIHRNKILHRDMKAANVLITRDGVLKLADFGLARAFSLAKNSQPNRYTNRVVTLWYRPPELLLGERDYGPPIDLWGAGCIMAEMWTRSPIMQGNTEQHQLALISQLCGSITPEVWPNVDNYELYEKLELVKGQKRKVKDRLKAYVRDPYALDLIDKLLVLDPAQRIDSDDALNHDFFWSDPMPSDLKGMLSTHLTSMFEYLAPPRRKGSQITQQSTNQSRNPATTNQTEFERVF

[5] = molecular target: Mitogen-activated protein kinase 3 (Homo sapiens) (UniProt P27361); experiment: Inhibition of ERK1 (unknown origin) at 1 uM by KINOMEscanning assay relative to control; values are per cent of control
[6] = molecular target: Receptor-type tyrosine-protein kinase FLT3 (Homo sapiens) (UniProt P36888); experiment: Inhibition of FLT3 (unknown origin) at 1 uM by KINOMEscanning assay relative to control; values are per cent of control
[7] = molecular target: Tyrosine-protein kinase JAK2 (Homo sapiens) (UniProt O60674); experiment: Inhibition of JAK2 (unknown origin) at 1 uM by KINOMEscanning assay relative to control; values are per cent of control
[8] = molecular target: Serine/threonine-protein kinase PAK 1 (Homo sapiens) (UniProt Q13153); experiment: Inhibition of PAK1 (unknown origin) at 1 uM by KINOMEscanning assay relative to control; values are per cent of control
Chain of Serine/threonine-protein kinase PAK 1 (Homo sapiens) (Q13153 whole entry): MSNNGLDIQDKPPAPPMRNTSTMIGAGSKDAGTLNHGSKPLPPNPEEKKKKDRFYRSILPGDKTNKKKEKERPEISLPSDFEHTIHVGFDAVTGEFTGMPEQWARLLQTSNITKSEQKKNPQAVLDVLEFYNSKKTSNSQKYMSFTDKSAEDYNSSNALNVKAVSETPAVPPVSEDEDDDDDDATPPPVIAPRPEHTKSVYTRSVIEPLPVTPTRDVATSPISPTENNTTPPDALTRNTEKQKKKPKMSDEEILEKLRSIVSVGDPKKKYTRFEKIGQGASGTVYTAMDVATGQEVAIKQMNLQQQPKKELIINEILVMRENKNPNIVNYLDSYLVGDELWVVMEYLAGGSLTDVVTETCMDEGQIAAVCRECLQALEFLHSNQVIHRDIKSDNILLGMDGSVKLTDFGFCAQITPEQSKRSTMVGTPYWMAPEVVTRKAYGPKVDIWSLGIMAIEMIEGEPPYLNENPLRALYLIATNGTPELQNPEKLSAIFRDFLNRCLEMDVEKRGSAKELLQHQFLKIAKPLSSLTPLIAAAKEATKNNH

[9] = molecular target: BDNF/NT-3 growth factors receptor (Homo sapiens) (UniProt Q16620); experiment: Inhibition of TRKB (unknown origin) at 1 uM by KINOMEscanning assay relative to control; values are per cent of control
[10] = molecular target: T1, Aurora kinase A (Homo sapiens) (UniProt O14965); experiment: Inhibition of AURKA (unknown origin) at 1 uM by KINOMEscanning assay relative to control; values are per cent of control
T1 sequence (whole entry): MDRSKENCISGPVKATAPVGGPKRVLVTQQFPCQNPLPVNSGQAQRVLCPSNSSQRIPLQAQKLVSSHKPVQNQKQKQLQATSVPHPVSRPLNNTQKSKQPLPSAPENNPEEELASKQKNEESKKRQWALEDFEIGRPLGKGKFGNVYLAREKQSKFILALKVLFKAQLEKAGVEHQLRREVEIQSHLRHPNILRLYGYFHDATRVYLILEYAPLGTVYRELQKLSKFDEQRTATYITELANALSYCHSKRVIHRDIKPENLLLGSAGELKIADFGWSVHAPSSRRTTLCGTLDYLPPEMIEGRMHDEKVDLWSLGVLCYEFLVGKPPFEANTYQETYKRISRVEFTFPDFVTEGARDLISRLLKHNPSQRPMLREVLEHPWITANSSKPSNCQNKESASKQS

[11] = molecular target: Cyclin-dependent kinase 19 (Homo sapiens) (UniProt Q9BWU1); experiment: Inhibition of CDK11 (unknown origin) at 1 uM by KINOMEscanning assay relative to control; values are per cent of control
[12] = molecular target: T2, Serine/threonine-protein kinase 17A (Homo sapiens) (UniProt Q9UEE5); experiment: Inhibition of DRAK1 (unknown origin) at 1 uM by KINOMEscanning assay relative to control; values are per cent of control
T2 sequence (whole entry): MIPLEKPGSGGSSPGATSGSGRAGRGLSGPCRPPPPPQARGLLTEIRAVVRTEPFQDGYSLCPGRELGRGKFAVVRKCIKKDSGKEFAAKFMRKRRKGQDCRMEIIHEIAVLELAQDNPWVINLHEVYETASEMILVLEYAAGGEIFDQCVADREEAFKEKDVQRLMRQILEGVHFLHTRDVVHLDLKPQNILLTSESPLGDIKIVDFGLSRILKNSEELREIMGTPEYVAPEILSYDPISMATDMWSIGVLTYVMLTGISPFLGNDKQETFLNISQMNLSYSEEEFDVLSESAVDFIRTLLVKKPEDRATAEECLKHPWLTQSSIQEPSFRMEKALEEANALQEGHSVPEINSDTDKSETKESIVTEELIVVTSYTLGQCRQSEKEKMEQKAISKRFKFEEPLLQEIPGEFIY

[13] = molecular target: Fibroblast growth factor receptor 1 (Homo sapiens) (UniProt P11362); experiment: Inhibition of FGFR1 (unknown origin) at 1 uM by KINOMEscanning assay relative to control; values are per cent of control
Chain of Fibroblast growth factor receptor 1 (Homo sapiens) (P11362 22-822 limits assumed): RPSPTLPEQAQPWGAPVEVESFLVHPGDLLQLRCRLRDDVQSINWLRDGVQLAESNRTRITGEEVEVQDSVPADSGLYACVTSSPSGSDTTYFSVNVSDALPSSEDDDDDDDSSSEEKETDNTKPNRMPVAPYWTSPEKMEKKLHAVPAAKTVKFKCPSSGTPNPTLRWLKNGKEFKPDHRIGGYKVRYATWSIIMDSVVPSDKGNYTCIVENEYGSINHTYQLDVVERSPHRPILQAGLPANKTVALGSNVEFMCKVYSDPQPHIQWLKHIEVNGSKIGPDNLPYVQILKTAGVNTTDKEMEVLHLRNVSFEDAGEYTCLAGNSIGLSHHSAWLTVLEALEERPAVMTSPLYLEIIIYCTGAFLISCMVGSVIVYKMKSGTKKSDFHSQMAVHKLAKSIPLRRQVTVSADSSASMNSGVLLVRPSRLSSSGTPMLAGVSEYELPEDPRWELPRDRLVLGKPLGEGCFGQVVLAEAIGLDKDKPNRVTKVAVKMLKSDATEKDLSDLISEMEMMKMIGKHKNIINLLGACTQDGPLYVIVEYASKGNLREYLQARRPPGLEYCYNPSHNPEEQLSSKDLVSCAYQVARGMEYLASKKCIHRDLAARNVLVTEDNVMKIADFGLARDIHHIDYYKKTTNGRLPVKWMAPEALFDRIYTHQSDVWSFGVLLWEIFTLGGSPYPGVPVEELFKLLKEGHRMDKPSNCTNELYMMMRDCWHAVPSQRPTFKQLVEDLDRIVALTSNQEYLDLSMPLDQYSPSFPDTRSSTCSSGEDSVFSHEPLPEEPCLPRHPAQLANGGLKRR

[14] = molecular target: Mast/stem cell growth factor receptor Kit (Homo sapiens, UniProt P10721); experiment: Inhibition of c-KIT (unknown origin) at 1 uM by KINOMEscanning assay relative to control; values are per cent of control
[15] = molecular target: Rho-associated protein kinase 1 (Homo sapiens) (UniProt Q13464); experiment: Inhibition of ROCK1 (unknown origin) at 1 uM by KINOMEscanning assay relative to control; values are per cent of control
[16] = molecular target: Phosphatidylinositol 4,5-bisphosphate 3-kinase catalytic subunit beta isoform (Homo sapiens) (UniProt P42338); experiment: Inhibition of PI3Kbeta (unknown origin) at 1 uM by KINOMEscanning assay relative to control; values are per cent of control
[17] = molecular target: 5'-AMP-activated protein kinase catalytic subunit alpha-1 (Homo sapiens) (UniProt Q13131); experiment: Inhibition of AMPKalpha 1 (unknown origin) at 1 uM by KINOMEscanning assay relative to control; values are per cent of control
[18] = system: Mast/stem cell growth factor receptor Kit (Homo sapiens), P10721 [D816V]; experiment: Inhibition of c-KIT D816V mutant (unknown origin) at 1 uM by KINOMEscanning assay relative to control; values are per cent of control
[19] = molecular target: Phosphatidylinositol 4,5-bisphosphate 3-kinase catalytic subunit alpha isoform (Homo sapiens, UniProt P42336); experiment: Inhibition of PI3Kalpha (unknown origin)
[20] = Cell cycle arrest in human HMC-1.2 cells assessed as accumulation at sub-G1 phase after 24 hrs by flow cytometric analysis; type: functional, cell-based
In short: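 HMC-1.2 cells exposed to increasing concentrations for 24 h; cell cycle distribution (SubG1/G1 fraction) measured by flow cytometry.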

[21] = Induction of apoptosis in human HMC-1.2 cells assessed as apoptotic cells at 1 uM after 48 hrs by TUNEL staining (reference value: 0.849%); type: functional

Chain of Mast/stem cell growth factor receptor Kit (Homo sapiens, UniProt P10721, D816V) (P10721 26-976 D816V limits assumed): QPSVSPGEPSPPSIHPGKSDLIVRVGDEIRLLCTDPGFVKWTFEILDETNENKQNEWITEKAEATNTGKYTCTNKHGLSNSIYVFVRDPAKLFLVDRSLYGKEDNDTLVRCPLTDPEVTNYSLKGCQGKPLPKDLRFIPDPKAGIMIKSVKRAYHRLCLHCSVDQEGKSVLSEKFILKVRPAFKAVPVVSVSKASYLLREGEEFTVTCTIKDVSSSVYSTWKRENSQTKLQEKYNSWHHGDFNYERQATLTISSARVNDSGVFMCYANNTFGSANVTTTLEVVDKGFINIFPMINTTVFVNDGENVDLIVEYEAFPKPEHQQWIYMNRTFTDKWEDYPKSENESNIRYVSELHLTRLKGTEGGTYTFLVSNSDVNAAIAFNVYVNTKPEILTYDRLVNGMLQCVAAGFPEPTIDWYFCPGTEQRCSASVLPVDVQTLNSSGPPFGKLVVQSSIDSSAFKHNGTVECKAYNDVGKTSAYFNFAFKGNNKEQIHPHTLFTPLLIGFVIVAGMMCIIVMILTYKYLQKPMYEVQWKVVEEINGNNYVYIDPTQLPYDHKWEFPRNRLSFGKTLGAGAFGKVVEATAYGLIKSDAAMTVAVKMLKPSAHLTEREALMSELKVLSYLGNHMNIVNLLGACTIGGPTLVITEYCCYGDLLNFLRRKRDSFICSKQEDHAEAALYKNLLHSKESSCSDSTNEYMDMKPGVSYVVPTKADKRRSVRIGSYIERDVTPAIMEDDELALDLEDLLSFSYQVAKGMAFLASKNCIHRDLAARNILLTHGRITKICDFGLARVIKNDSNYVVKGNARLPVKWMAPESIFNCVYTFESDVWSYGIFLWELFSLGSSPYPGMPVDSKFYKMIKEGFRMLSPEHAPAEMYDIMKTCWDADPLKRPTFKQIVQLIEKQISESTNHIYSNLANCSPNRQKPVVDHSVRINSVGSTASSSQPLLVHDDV

SMILES	IC50 [1] [nM]	residual activity [2] [%]	residual activity [3] [%]	residual activity [4] [%]	residual activity [5] [%]	residual activity [6] [%]	residual activity [7] [%]	residual activity [8] [%]	residual activity [9] [%]	residual activity [10] [%]	residual activity [11] [%]	residual activity [12] [%]	residual activity [13] [%]	residual activity [14] [%]	residual activity [15] [%]	residual activity [16] [%]	residual activity [17] [%]	residual activity [18] [%]	also measured
COc1ccc(-c2c[nH]c3ncc(-c4ccc(C(=O)N5CCOCC5)c(N)c4)cc23)cc1OC	8.5	76	97	100	100	7	3.2	87	17	0.85	100	0.25	90	51	16	95	84	1.4	
COc1cc(-c2c[nH]c3ncc(-c4cccc(N)c4)cc23)cc(OC)c1OC	97.7	33	100	83	23	25	78	89	68	8.9	96	86	100	9.8	94	87	90	2.1	
COc1ccc(-c2cnc3[nH]cc(-c4ccc(OC)c(OC)c4)c3c2)cc1N	25.6	51	100	100	88	18	46	88	16	17	79	2.4	92	37	16	93	98	0	
COc1ccc(-c2cnc3[nH]cc(-c4ccc(OC)c(OC)c4)c3c2)cc1OC	2.1	43	100	100	93	2.2	49	85	36	13	3.8	0.2	89	0.8	33	100	100	0	IC50 [19]: > 10000 nM; inhibition [20]: Dose-dependent effect; Activity [21]: 13.3%
COc1ccc(-c2c[nH]c3ncc(-c4cc(OC)c(OC)c(OC)c4)cc23)cc1OC	8.8	40	100	100	88	1.6	48	83	45	25	90	0.95	84	19	66	94	95	0	
